Laboratory results taken from ChEMBL document CHEMBL3259715, “Shuttle-cargo fusion molecules of transport peptides and the hD2/3 receptor antagonist fallypride: a feasible approach to preserve ligand-receptor binding?” (J Med Chem, 2014).

Columns and labels:
D(2) dopamine receptor = D(2) dopamine receptor (Homo sapiens, UniProt P14416); assay: Displacement of [3H]spiperone from human D2 receptor transfected in HEK cells; format: cell-based, HEK293
[1] = Cytotoxicity against hCMEC/D3 cells at 0.1 to 50 uM after 4 hrs by Alamar Blue assay; format: cell-based; settings: human, hcmec/d3, 4 h
Procedure, shortened: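 Cytotoxicity was tested by AlamarBlue on hCMEC/D3 cells, the same cells used for the calcein assay. The read-out is the fall in metabolic activity, seen as reduced redox potential of viable cells.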

[2] = Activity at P-gp in hCMEC/D3 cells at 0.1 to 50 uM after 15 mins by calcein-AM assay; format: ADME, cell-based; settings: human, cmec/d3, 0.25 h

Sequence of D(2) dopamine receptor (P14416 whole entry): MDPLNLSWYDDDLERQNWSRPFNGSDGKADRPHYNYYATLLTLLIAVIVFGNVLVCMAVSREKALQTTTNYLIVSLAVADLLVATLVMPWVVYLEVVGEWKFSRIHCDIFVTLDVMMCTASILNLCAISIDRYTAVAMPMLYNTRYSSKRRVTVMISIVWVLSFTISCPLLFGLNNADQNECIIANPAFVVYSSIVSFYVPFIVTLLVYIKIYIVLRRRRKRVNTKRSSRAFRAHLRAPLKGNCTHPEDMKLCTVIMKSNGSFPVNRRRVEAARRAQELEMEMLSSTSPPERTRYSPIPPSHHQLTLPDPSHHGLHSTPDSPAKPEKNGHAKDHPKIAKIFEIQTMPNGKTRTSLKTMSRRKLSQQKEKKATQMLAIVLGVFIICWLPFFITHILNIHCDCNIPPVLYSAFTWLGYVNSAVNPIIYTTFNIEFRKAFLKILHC

Compound	Ki (D(2) dopamine receptor) [nM]	Activity [2]	Activity [1]
C=CCN1CCC[C@H]1CNC(=O)c1cc(CCCSC2CC(=O)N(CCCCCC(=O)NCCOCCOCCOCCOCCC(=O)N[C@@H](Cc3cnc[nH]3)C(=O)N[C@@H](C)C(=O)N[C@H](C(=O)N[C@@H](Cc3ccc(O)cc3)C(=O)N3CCC[C@H]3C(=O)N[C@@H](CCCNC(=N)N)C(=O)N[C@@H](Cc3cnc[nH]3)C(=O)O)[C@@H](C)CC)C2=O)cc(OC)c1OC (stereo not given in full)	1.47	Not Active	Non-toxic
C=CCN1CCC[C@H]1CNC(=O)c1cc(CCCSC2CC(=O)N(CCCCCC(=O)NCCOCCOCCOCCOCCC(=O)N[C@@H](CCCCNC(=O)O/N=C/c3ccc([Si](F)(C(C)(C)C)C(C)(C)C)cc3)C(=O)N[C@@H](Cc3cnc[nH]3)C(=O)N[C@@H](C)C(=O)N[C@H](C(=O)N[C@@H](Cc3ccc(O)cc3)C(=O)N3CCC[C@H]3C(=O)N[C@@H](CCCNC(=N)N)C(=O)N[C@@H](Cc3cnc[nH]3)C(=O)O)[C@@H](C)CC)C2=O)cc(OC)c1OC (stereo not given in full)	5.98	Not Active	Non-toxic
CC[C@H](C)[C@H](NC(=O)[C@H](C)NC(=O)[C@@H](N)Cc1cnc[nH]1)C(=O)N[C@@H](Cc1ccc(O)cc1)C(=O)N1CCC[C@H]1C(=O)N[C@@H](CCCNC(=N)N)C(=O)N[C@@H](Cc1cnc[nH]1)C(=O)O	> 1000	Not Active	Non-toxic

Now from value to compound, other results behind:

Ki (D(2) dopamine receptor) [nM]	Activity [2]	Compound	Activity [1]
8.01	Not Active	C=CCN1CCC[C@H]1CNC(=O)c1cc(CCCSC2CC(=O)N(CCCCCC(=O)N[C@H](C(=O)N[C@@H](Cc3ccccc3)C(=O)N[C@@H](Cc3ccccc3)C(=O)N[C@@H](Cc3ccc(O)cc3)C(=O)NCC(=O)NCC(=O)N[C@@H](CO)C(=O)N[C@@H](CCCNC(=N)N)C(=O)NCC(=O)N[C@@H](CCCCNC(=O)CN3CCN(CC(=O)O)CCN(CC(=O)O)CCN(CC(=O)O)CC3)C(=O)N[C@@H](CCCNC(=N)N)C(=O)N[C@@H](CC(N)=O)C(=O)N[C@@H](CC(N)=O)C(=O)N[C@@H](Cc3ccccc3)C(=O)N[C@@H](CCCCN)C(=O)N[C@H](C(=O)N[C@@H](CCC(=O)O)C(=O)N[C@@H](CCC(=O)O)C(=O)N[C@@H](Cc3ccc(O)cc3)C(=O)O)[C@@H](C)O)[C@@H](C)O)C2=O)cc(OC)c1OC (stereo not given in full)	Non-toxic
52	Not Active	C=CCN1CCC[C@H]1CNC(=O)c1cc(CCCSC2CC(=O)N(CCCCCC(=O)NCCOCCOCCOCCOCCC(=O)N[C@@H](CCCCNC(=O)CN3CCN(CC(=O)O)CCN(CC(=O)O)CCN(CC(=O)O)CC3)C(=O)N[C@@H](Cc3cnc[nH]3)C(=O)N[C@@H](C)C(=O)N[C@H](C(=O)N[C@@H](Cc3ccc(O)cc3)C(=O)N3CCC[C@H]3C(=O)N[C@@H](CCCNC(=N)N)C(=O)N[C@@H](Cc3cnc[nH]3)C(=O)O)[C@@H](C)CC)C2=O)cc(OC)c1OC (stereo not given in full)	Non-toxic
